Series [1] relates to Chlamydia pneumoniae. As to the kind of experiment: Chlamydiostatic activity against Chlamydia pneumoniae CV6 infected in human Hep2 cells after 72 hrs by fluorescence assay. Format: functional, HEp-2. The conditions noted are these: CV6, 72 h. In a few lines:
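Confluent HEp-2 monolayers on coverslips were centrifuged with C. pneumoniae CV-6 (10^3 IFU/mL; 1700g, 45 min, 35 C). Medium was replaced with MEM containing cycloheximide 1 μg/mL and serial 2-fold compound dilutions. After 72 h at 35 C, 5% CO2, inclusions were stained with fluorescein-conjugated anti-Chlamydia LPS mAb. MIC is the lowest concentration with no IFU; titrations were run in duplicate.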

Series [2] deals with Chlamydia pneumoniae. The series is described as follows: Antibacterial activity against Chlamydia pneumoniae CWL029 infected in human HL cells assessed as inhibition of bacterial growth at 10 uM after 72 hrs by TR-FIA method. In kind it is functional. In a few lines: (§1)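 HL cells were seeded at 6×10^4/well in RPMI 1640 with 7.5% FBS, 2 mM glutamine and gentamicin, then infected 24 h later with CWL-029 at MOI 0.2 plus 0.5 μg/mL cycloheximide and centrifuged 1 h. Compounds were added in six replicates for 72 h at 37 C. After methanol fixation, wells were labelled with europium-conjugated chlamydial antibody (100 ng/mL, 30 min, 37 C) and read by time-resolved fluorescence; rifampicin 0.012 μM served as control.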

The test system of another series is Staphylococcus aureus. The series is described as follows: Antibacterial activity against Staphylococcus aureus ATCC 25923 assessed as inhibition of bacterial growth at 50 uM after 18 hrs by photometric method. In kind it is functional. The essentials:
(§2)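 Bacteria were dispensed with 0.01% resazurin and compound, reaching a final 50 μM; ampicillin 25 μM was the control. After 18 h at 37 C, resazurin was read photometrically at 600 nm.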

The test system of a further series is HL. As to the kind of experiment: Cytotoxicity against human HL cells at 2.5 uM after 72 hrs by celltiter-glo analysis. Format: cell-based. In a few lines:
(§3)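 After 72 h, viability was measured as intracellular ATP by CellTiter-Glo luminescence after partial medium replacement. Results are expressed as a percentage of cells given DMSO-adjusted medium.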

The test system of series [3] is Chlamydia pneumoniae. As to the kind of experiment: Antibacterial activity against Chlamydia pneumoniae CWL029 infected in human HL cells after 72 hrs by TR-FIA method. Format: functional, cell-based. The conditions noted are these: in the assay text read “immunofluorescence method” for “TR-FIA method”. In a few lines: as §1
The nature of series [4]: Cytotoxicity against human HL cells assessed as cell viability at 10 uM after 72 hrs by celltiter-glo analysis. The following applies: read-out: Activity. In kind it is cell-based. The essentials:
as §3
(In general: Cellular ATP, detected with luciferase, serves as a proxy for viable cell number.)

Another series deals with Escherichia coli. The series is described as follows: Antibacterial activity against Escherichia coli ATCC 25922 assessed as inhibition of bacterial growth at 50 uM after 18 hrs by photometric method. In kind it is functional, organism-based. In a few lines: as §2
The test system of series [5] is Chlamydia pneumoniae. As to the kind of experiment: Antibacterial activity against Chlamydia pneumoniae CV6 infected in human Hep2 cells assessed as minimal chlamydiocidal activity after 72 hrs by fluorescence assay. Format: functional, HEp-2. The conditions noted are these: CV6, 72 h. The essentials: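 CV-6 was grown in HEp-2 cells under 2-fold compound dilutions (MEM, cycloheximide 1 μg/mL, 72 h, 35 C). Drug medium was then removed, wells washed with PBS pH 7.4 and fed drug-free medium. Monolayers were disrupted, passed onto fresh monolayers, incubated and stained with fluorescein anti-LPS mAb. MCC is the lowest concentration giving no IFU in the antibiotic-free passage; run in duplicate.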

≈ marks a conversion by molar mass, not a printed value. Calls of active or inactive are those of the source. No cut-off for these calls is given here.

As a reminder, the MIC is the lowest concentration found to suppress growth. For orientation: inhibition means the relative decrease from the control value, in per cent. Broadly, the IC50 is the point on the concentration scale where inhibition reaches its midpoint. Read a high IC50 as weaker potency in that assay. With `Cc1cccc(C(=O)Nc2cccc(-c3nc4ccccc4[nH]3)c2)c1`, the MIC against Chlamydia pneumoniae [1] worked out at 3.2 µM (≈ 1.05 µg/mL). Besides, the inhibition at 10 µM in the series on Chlamydia pneumoniae [2] is 98%. The “growth inhibition (GI)” value in the series on Staphylococcus aureus and with Escherichia coli was “inactive” throughout. Further, in the series on HL, the Activity result was “Non-toxic”. In the series with Chlamydia pneumoniae [3], this molecule registered an IC50 of 2000 nM. In addition, the viability at 72 h, 10 µM in series [4] came to 99%. The MCC in the series with Chlamydia pneumoniae [5] was determined as 3.2 µM.

Regarding `O=C(Nc1cccc(-c2nc3ccccc3[nH]2)c1)c1cccc(C(F)(F)F)c1`, 3.2 µM (≈ 1.22 µg/mL) was the least that counted as inhibitory against Chlamydia pneumoniae [1] (MIC). In addition, the inhibition at 10 µM in the series with Chlamydia pneumoniae [2] worked out at 99%. The inhibition of growth at 50 µM with Staphylococcus aureus (ATCC 25923, 18 h, read-out: GI) worked out at 85%. The Activity entry in the series on HL is “Non-toxic”. In addition, half-maximal inhibition in the series with Chlamydia pneumoniae [3] (IC50) was put at 3000 nM. Further, the viability at 72 h, 10 µM in series [4] amounted to 69%. In the series on Escherichia coli, the “growth inhibition (GI)” value was “inactive”. Also, in the series on Chlamydia pneumoniae [5], the MCC was determined as 50.4 µM.

`O=C(Nc1cccc(-c2nc3ccccc3[nH]2)c1)C1CCCCC1` gave an MIC against Chlamydia pneumoniae [1] of 24.5 µM (≈ 7.83 µg/mL). In the series on Chlamydia pneumoniae [2], the inhibition at 10 µM amounted to 100%. Besides, the “growth inhibition (GI)” value with Staphylococcus aureus and in the series with Escherichia coli was “inactive” throughout. In addition, the Activity result in the series with HL was “Non-toxic”. Also, the viability at 72 h, 10 µM in series [4] was 94%. The MCC in the series on Chlamydia pneumoniae [5] amounted to 24.5 µM.

(Values after ChEMBL document CHEMBL1275335, “Design and synthesis of 2-arylbenzimidazoles and evaluation of their inhibitory effect against Chlamydia pneumoniae” (J Med Chem, 2010).)
